The values below come from ChEMBL document CHEMBL4513216, “Probing the Open Global Health Chemical Diversity Library for Multistage-Active Starting Points for Next-Generation Antimalarials” (ACS Infect Dis, 2020).

A short description of this series: Toxicity liver stage against HepG2, at 10uM. Format: cell-based. On the set-up: test concentration 10 uM, cell line HepG2-A16-CD81EGFP. Conditions: human, HepG2-A16-CD81EGFP cells; read-out: INHIBITION
The gist of the method:
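Uninfected HepG2-A16-CD81EGFP cells, 3 × 10^3 per well, 1536-well, plated on prespotted compound at 10 μM final, parasite-free screening media added to match infected plates; puromycin 10 μM positive, DMSO 0.5% negative; run in parallel with 48 h PbLuc assay at 37 °C, 5% CO2; viability by CellTiter-Glo luminescence, normalized to controls.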
Regarding `CCOc1ccc(-c2ccnc(C)n2)cc1C(=O)O`, the cytotoxicity at 10 µM came out at 5.59%.

For the compound `CC(C)Nc1nc(N2CCCC2)nc2c1CN(c1ncc(F)cn1)CC2`, the cytotoxicity at 10 µM came out at 13.5%.

Consider `CS(=O)(=O)NCc1cnc2n1CCN(Cc1ccccn1)CC2`, for which the cytotoxicity at 10 µM worked out at 8.85%.

Take `Cc1ccc(N2CCO[C@H]3CN(Cc4cccs4)C[C@H]32)nn1`: the cytotoxicity at 10 µM is -75.6%.

With `Cc1ccsc1C1CC(=O)Nc2c1cnn2C(C)C` (stereo unspecified), the cytotoxicity at 10 µM is -7.7%.

Regarding `CCC(C)NS(=O)(=O)Cc1cccc(NC(=O)c2ccc[nH]2)c1` (stereo unspecified), the cytotoxicity at 10 µM came to 15.5%.

As for `CCc1nccn1CC(=O)Nc1cccc(C(=O)OC)c1`, the cytotoxicity at 10 µM is -6.88%.

As for `CCc1c(C(=O)N2CCCN(C(C)=O)CC2)cnn1C(C)(C)C`, the cytotoxicity at 10 µM is -3.93%.

Take `COC[C@@H]1CCC[C@@]12CN(C(=O)C1CCOCC1)CCO2`: the cytotoxicity at 10 µM was -111%.

For the compound `CCCn1nccc1NC(=O)CN1CCc2cnc(C(C)C)nc2C1`, the cytotoxicity at 10 µM was -5.59%.

For `COc1cccc(CC2CN(C3CCCCC3)CCO2)c1` (stereo unspecified), the cytotoxicity at 10 µM is -11.9%.

In the case of `CC(C)Oc1ncc(C(=O)N2CCC(CC(N)=O)CC2)cc1Cl`, the cytotoxicity at 10 µM is -9.47%.

Take `COC(=O)c1ccc(Cn2nc(C)cc2C)c(F)c1`: the cytotoxicity at 10 µM is 4.11%.

As to `Cc1nc(C)c(Cn2ccnc2-c2cc(CN(C)C)cs2)s1`, the cytotoxicity at 10 µM was 1.99%.

`C[C@@H](NC(=O)c1cccs1)c1onc(-c2cccnc2)c1C(=O)O`: the cytotoxicity at 10 µM was found to be 6.09%.

Consider `O=C(NCCN1CCOCC1)NCc1ccccc1-n1cccn1`, for which the cytotoxicity at 10 µM was -6.32%.

Take `CN(CC(=O)N(CCC#N)c1ccccc1)C1CCc2ccccc21` (stereo unspecified): the cytotoxicity at 10 µM is 3.15%.

Take `CCN(CCN(C)C)c1nc(CCN)nc2sc(C)c(C)c12`: the cytotoxicity at 10 µM is -1.78%.

In the case of `O=C(CCCn1cncn1)NC1CCc2nccn2C1` (stereo unspecified), the cytotoxicity at 10 µM amounted to 2.03%.

With `O=C1CN(Cc2occc2C(=O)NCCc2ccc(F)cc2)CCN1`, the cytotoxicity at 10 µM was -10.2%.

With `CCOCC(=O)N1C[C@@H](O)[C@H](N2CCN(c3ccccc3)CC2)C1`, the cytotoxicity at 10 µM was determined as 7.43%.

Consider `C[C@H]1C[C@@H]2CCN(C(=O)c3cnccn3)C[C@H]2O1`, for which the cytotoxicity at 10 µM is 2.96%.

As for `Cn1cc(-c2csc(CN3CCOCC3)n2)cn1`, the cytotoxicity at 10 µM was -11.4%.

On to `COCCN1CCC(CNC(=O)C2(c3ccc(F)cc3)CCC2)CC1`, for which the cytotoxicity at 10 µM was -4.45%.

For `CNS(=O)(=O)Cc1ccc(CNC(=O)c2ccccn2)cc1`, the cytotoxicity at 10 µM is -0.945%.

Consider `O=C1NCCCCC1NS(=O)(=O)N1CCCCCC1` (stereo unspecified), for which the cytotoxicity at 10 µM was determined as 4.15%.

With `CC(=O)c1ccc(OCC(=O)NC(C)CCc2ccco2)cc1` (stereo unspecified), the cytotoxicity at 10 µM is -9.96%.

For `CCCc1nc(C)cc(N2CCC3(CCC(=O)N(CCOC)C3)CC2)n1`, the cytotoxicity at 10 µM stood at 9.51%.

For `O=C(Nc1nnc[nH]1)C(c1cccc(F)c1)N1CCOCC1` (stereo unspecified), the cytotoxicity at 10 µM is -9.07%.

`Cc1nsc(NCCNS(=O)(=O)c2cccc(Cl)c2)n1`: the cytotoxicity at 10 µM worked out at 5.62%.

As to `CC(Sc1nnc(C2CC2)n1CC(N)=O)c1ccc(F)c(Cl)c1` (stereo unspecified), the cytotoxicity at 10 µM was found to be 4.26%.

Regarding `O=C(c1cscn1)N1CCN2C[C@H](OCc3cccnc3)C[C@H]2C1`, the cytotoxicity at 10 µM is -7.62%.

For the compound `CC(C)=CCN1C[C@@H]2CC[C@H]1CN(Cc1coc(C)n1)C2`, the cytotoxicity at 10 µM was found to be 1.25%.

In the case of `O=C(c1coc(-c2ccccc2)n1)N1CCCC1`, the cytotoxicity at 10 µM is 5.47%.

For `COCCN(C)C[C@@H]1CCC[C@@H]2CN(c3cc(OC)ncn3)C[C@@H]21`, the cytotoxicity at 10 µM is 1.75%.

For `CCc1nc(N)nc(NCCC(=O)N2CCCC2)c1C`, the cytotoxicity at 10 µM is -42.5%.

Turning to `Cc1nccn1-c1cc(CNC(=O)CCS(=O)(=O)C2CCCC2)ccn1`, the cytotoxicity at 10 µM was -1.71%.

On to `Cn1nc(CNC(=O)C2CCC2)cc1C1CC1`, for which the cytotoxicity at 10 µM was -4.31%.

In the case of `O=C(c1cn(-c2cccc(Cl)c2F)nn1)N1CCCSCC1`, the cytotoxicity at 10 µM was 3.98%.

In the case of `CNC(=O)CS(=O)(=O)NC1CCC(C)CC1` (stereo unspecified), the cytotoxicity at 10 µM is -8.18%.

On to `CCn1nc(CC(C)C)cc1C(=O)N1CC(c2ccncc2)C1`, for which the cytotoxicity at 10 µM is -6.38%.

In the case of `C[C@H]1C[C@H]2CN(S(=O)(=O)c3ccc(F)cc3)CC[C@@H]2O1`, the cytotoxicity at 10 µM was found to be 2.97%.

For `Cc1cccc(C(=O)N2CCCSCC2CN2CCCC2)c1` (stereo unspecified), the cytotoxicity at 10 µM stood at 8.77%.

On to `Cc1cc2ccccc2n1CCC(=O)N1CCCC2(CC1)CNC(=O)O2` (stereo unspecified), for which the cytotoxicity at 10 µM came out at 3.5%.

`Cc1nc(CNC(=O)N2CCN(c3ccc(Cl)cn3)CC2)sc1C`: the cytotoxicity at 10 µM amounted to 3.92%.

As to `Cc1cc(C)c(S(=O)(=O)Nc2cccc3c2OCCO3)cc1C(=O)O`, the cytotoxicity at 10 µM amounted to 5.87%.

For `CC1COC2(CCN(C(=O)c3ncoc3C(C)C)CC2)O1` (stereo unspecified), the cytotoxicity at 10 µM was 1.15%.

Take `Cc1nnc2ccc(N3CCN(CCc4ccccn4)CC3)nn12`: the cytotoxicity at 10 µM was -8.76%.

As to `O=C(C1COc2ccccc2O1)N1Cc2cnn(CCO)c2C1` (stereo unspecified), the cytotoxicity at 10 µM is -3.12%.

For the compound `Cc1nnsc1CN1CC[C@@](O)(C2CCC2)[C@H](C)C1`, the cytotoxicity at 10 µM came to 11.8%.

With `CC1CN(C)c2ccccc2N(C(=O)c2ccc(=O)n(C)c2)C1` (stereo unspecified), the cytotoxicity at 10 µM was -3.51%.

Regarding `O=C(NCc1cccnc1N1CCCC(O)C1)c1ccsc1` (stereo unspecified), the cytotoxicity at 10 µM was found to be 14.3%.

For the compound `CCn1nc(C)c(CNC(=O)c2cn(CC3CCCO3)nn2)c1C` (stereo unspecified), the cytotoxicity at 10 µM is -2.34%.

Take `O=C1CO[C@H](c2ccc(NS(=O)(=O)Cc3ccccc3)cc2)[C@@H](CO)N1`: the cytotoxicity at 10 µM turned out to be 40.8%.

With `O=C(c1cc[nH]n1)N(Cc1ccccc1)CC1CCC1`, the cytotoxicity at 10 µM is -6.74%.

`N#Cc1cccc(CN2C[C@@H](F)[C@@H](OCc3nc4ccccc4[nH]3)C2)c1`: the cytotoxicity at 10 µM stood at 6%.

For the compound `CC(C)CCN(c1cn[nH]c1)S(=O)(=O)c1cccc(C#N)c1`, the cytotoxicity at 10 µM was 7.95%.

As to `CN(CCc1cn[nH]c1)C(=O)CCc1ccc(Cl)cc1`, the cytotoxicity at 10 µM turned out to be 1.82%.

Regarding `O=C(C1=CCCC1)N1CCC[C@]2(C[C@@H](OCc3ccncc3)CO2)C1`, the cytotoxicity at 10 µM was -6.5%.

Turning to `CC(=O)N1CCc2c(nc(N(C)C)nc2NCCCn2ccnc2C)C1`, the cytotoxicity at 10 µM is -7.42%.

In the case of `COc1cccc2c1OCC(C(=O)NCCCn1nc(C)c(Cl)c1C)C2` (stereo unspecified), the cytotoxicity at 10 µM was -4.12%.

Turning to `Cc1ccccc1CC(C)(C)NC(=O)COc1cccc(C(N)=O)c1`, the cytotoxicity at 10 µM was determined as 20.4%.

On to `Cc1nc(CN2CCCC(c3cc(C(F)(F)F)[nH]n3)C2)cs1` (stereo unspecified), for which the cytotoxicity at 10 µM is -4.95%.

Consider `O=C(c1cn(Cc2ccc(Cl)cc2)nn1)N1CCCO1`, for which the cytotoxicity at 10 µM is -6.01%.

For the compound `CCC(O)CN1CCN(C(=O)CCc2c(C)noc2Cl)CC1` (stereo unspecified), the cytotoxicity at 10 µM is -8.89%.

As to `c1cc(CNCc2ccnc(N3CCCC3)c2)c2c(c1)OCCCO2`, the cytotoxicity at 10 µM worked out at 26.6%.

Turning to `Cc1cc2n(n1)CC(CNC1CCN(Cc3ccccc3C)CC1)CN2` (stereo unspecified), the cytotoxicity at 10 µM came to 3.69%.

Regarding `CCOC(=O)c1nnc2ccccc2c1N1CCN(C(C)C)CC1`, the cytotoxicity at 10 µM was -1.54%.

On to `CCC(=O)N1CCC2(CC1)CC(Oc1ccccc1)CO2` (stereo unspecified), for which the cytotoxicity at 10 µM came to 7.69%.

As for `Cc1ccc(CN2C[C@@H]3C[C@H](C(=O)Nc4cccnc4)[C@H](C2)O3)cc1`, the cytotoxicity at 10 µM was -83.8%.

With `CCNC(=O)C(C)NC(=O)Nc1ccccc1SC(F)(F)F` (stereo unspecified), the cytotoxicity at 10 µM is -9.5%.

Take `COc1ccc(CN2CCOC3(CCCN(c4nnc(C)o4)C3)C2)cc1` (stereo unspecified): the cytotoxicity at 10 µM was -23.6%.

Turning to `CC(C)(C)C(=O)NC[C@H]1Cn2c(-c3ccccc3)cnc2CO1`, the cytotoxicity at 10 µM is -3.69%.

Regarding `CN1CCN(c2cc(CNC(=O)c3ccsc3)ccn2)CC1`, the cytotoxicity at 10 µM was -7.27%.

`O=C(O)C1CCCN(c2nc3c(-c4ccccc4)csc3c(=O)[nH]2)C1` (stereo unspecified): the cytotoxicity at 10 µM is -10.1%.

With `Cc1c(C2SCC(=O)Nc3c2c(O)nn3C2CCCCC2)cnn1C` (stereo unspecified), the cytotoxicity at 10 µM stood at 0.618%.

With `Cc1ccccc1CSc1nc(N)cc(N2CCOCC(CO)C2)n1` (stereo unspecified), the cytotoxicity at 10 µM was -9.23%.

Regarding `CC(C)(C(=O)NCCCc1nc2ccccc2[nH]1)n1cc(Cl)cn1`, the cytotoxicity at 10 µM came out at 4.05%.

For `Cc1cccc(S(=O)(=O)NCc2cccc(CS(C)(=O)=O)c2)c1`, the cytotoxicity at 10 µM was -18.4%.

With `Cc1cccc2nc(CN3CCC(Cn4ccnn4)CC3)cc(=O)n12`, the cytotoxicity at 10 µM was determined as 2.62%.

With `COCc1ccccc1NC(=O)NCc1ccc(OCC2CC2)nc1`, the cytotoxicity at 10 µM worked out at 3.88%.

Take `CC(NC(=O)NCCNc1ncccn1)c1cccs1` (stereo unspecified): the cytotoxicity at 10 µM was -0.447%.

`c1ccc(Oc2nccc3occc23)c(CN2CCCCC2)c1`: the cytotoxicity at 10 µM was -10.1%.

As to `COCC(=O)N1CCN(S(=O)(=O)c2ccccc2)[C@@H](C(=O)OC)C1`, the cytotoxicity at 10 µM stood at 1.03%.

Regarding `O=C(Cn1cc(-n2cccc2)cn1)NCC(F)(F)F`, the cytotoxicity at 10 µM amounted to 16%.

With `CC(=O)N1CCCN(CCCSCc2ccccc2)CC1`, the cytotoxicity at 10 µM was -4.53%.

Consider `COc1cccc(NC(=O)CCCc2nc(C(C)C)no2)c1`, for which the cytotoxicity at 10 µM was 6.39%.

`CN(C)C(=O)COC[C@]12COC[C@H]1CN(Cc1ccccc1)C2`: the cytotoxicity at 10 µM was -5.78%.

`Nc1ncc(-c2ccc(C(F)(F)F)cc2)c(C2CCCNC2)n1` (stereo unspecified): the cytotoxicity at 10 µM was 27.1%.

For `O=C(c1ccc(Cn2cnnn2)cc1)N1CC[C@H](CO)[C@H](O)C1`, the cytotoxicity at 10 µM was determined as 0.529%.

As to `Cc1cccc(-c2ccc(C(=O)NCCN3CCOCC3)c(=O)[nH]2)c1`, the cytotoxicity at 10 µM is -5.88%.

For `CCc1cnc(CN(C)C2CCN(CCCS(=O)(=O)NC)C2)o1` (stereo unspecified), the cytotoxicity at 10 µM worked out at 7.82%.

As to `COC(C)(C)CC(C)NC(=O)Nc1ccccn1` (stereo unspecified), the cytotoxicity at 10 µM is 8.19%.

In the case of `COc1ccc2c(c1)NC(=O)C2OC(=O)CC(C)(C)C` (stereo unspecified), the cytotoxicity at 10 µM is 2.41%.

On to `Cc1ccc(CNC2CCN(CCc3ccncc3)CC2)s1`, for which the cytotoxicity at 10 µM was -13.9%.

For the compound `CCc1cc(NCCNc2cccnc2)n2nccc2n1`, the cytotoxicity at 10 µM was -11.9%.
